Measured values of several laboratories.
Dihydrofolate reductase: Dihydrofolate reductase (Mycobacterium avium, UniProt O30463)
Ephx2: Bifunctional epoxide hydrolase 2 (Ephx2, Rattus norvegicus, UniProt P80299)

`O=C(C=Cc1ccccc1)Nc1cc(-c2ccnc(N3CCC(O)CC3)c2)ccn1` gave a Kd of 1280 nM (Estrogen receptor (ESR1, Homo sapiens, UniProt P03372); binding; SPR).
For `CC[C@H](NC(=O)[C@H](CS(=O)(=O)CC1CC1)N[C@@H](c1ccc(F)cc1)C(F)(F)F)C(=O)C(=O)NC1CC1`, the IC50 was 18000 nM (Dipeptidyl peptidase 1 (Ctsc, Mus musculus, UniProt P97821); enzyme activity; inhibitor; fluorescence).
With `CCCOc1nc(N)nc(N)c1OCCCOc1ccccc1CCC(=O)O` the IC50 was > 5000 nM (Dihydrofolate reductase; enzyme activity; inhibitor).
For `Cc1cc([C@@H](C)Nc2ccccc2C(=O)O)c2nc(N3CCC(F)(F)CC3)c(C#N)c(=O)n2c1`, the IC50 was > 10000 nM (Phosphatidylinositol 3-kinase catalytic subunit type 3 (PIK3C3, Homo sapiens, UniProt Q8NEB9); enzyme activity; inhibitor; ADP detection).
For `O=C(Nc1ccc(-c2ccnc3ccccc23)cc1)C1CCN(S(=O)(=O)c2ccccc2Cl)CC1`, the IC50 was 0.7 nM (Ephx2; enzyme activity; inhibitor; fluorescence).
The IC50 of `O=c1cc(-c2ccc(O)cc2)oc2c([C@@H]3OC[C@H](O)[C@H](O)[C@H]3O)c(O)c([C@@H]3O[C@H](CO)[C@@H](O)[C@H](O)[C@H]3O)c(O)c12` is reported as 157000 nM (Calcium/calmodulin-dependent protein kinase type II subunit beta (CAMK2B, Homo sapiens, UniProt Q13554); enzyme activity; inhibitor).
With `O=C1CC[C@H](N2Cc3cc(N4CCN(CC5CCN(c6ccc([C@@H]7c8ccc(O)cc8CC[C@@H]7c7ccccc7)cc6)CC5)CC4)ccc3C2=O)C(=O)N1` the IC50 was 83 nM (Glucocorticoid receptor (NR3C1, Homo sapiens, UniProt P04150); ligand displacement; radioligand).
With `CN1Cc2c(N)cccc2C(=O)N1C1CCC(=O)NC1=O` (stereo not shown) the DC50 was 67.2 nM (Cereblon/Ikaros (Homo sapiens, UniProt Q13422+Q96SW2); protein level; degrader; luciferase).
For `Nc1nc(N)c(OCCCOc2ccccc2CCC(=O)O)c(-c2ccc(C(F)(F)F)cc2)n1`, the IC50 was 67 nM (Dihydrofolate reductase; enzyme activity; inhibitor).
`O=C(Nc1ccc(-c2ccc3cccnc3c2)cc1)C1CCN(S(=O)(=O)c2ccccc2Cl)CC1` gave an IC50 of 8.1 nM (Ephx2; enzyme activity; inhibitor; fluorescence).
